CFTR F508del cor = CFTR F508del correction in bronchial cells | actives 0.36% (n = 350,000) | CFBE cells, YFP halide quenching; stimulated with forskolin plus potentiator P3; % fluorescence drop versus neutral controls | activity (quench increase), % at 7.58 µM | AID 720511;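 active = mean added fluorescence quench of at least 8% versus neutral control, with both replicates also reaching 8%; inconclusive = only one of the mean or replicate conditions met; inactive = mean below 8% and not both replicates reaching 8%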;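 note: cells transiently co-express mutant CFTR-F508del with the halide-sensitive YFP; corrector assay measuring rescue of mutant channel to the surface after 24 h compound exposure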
PAX8 reporter = lowers PAX8-driven luciferase in RMG-I cells; inhibition, % at 12.6 µM; RMG-I TPO-luciferase reporter, SteadyGlo, 24 h; actives 1.2% (n = 360,000); AID 652154;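 active = mean replicate inhibition at least 60% with every replicate also reaching 60%; inconclusive = only one of the two criteria is met; inactive = mean below 60% and not all replicates reaching 60%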;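 note: luciferase light reporting Pax8 driven TPO promoter activity; plate controls were median of neutral control wells for no effect and mitoxantrone controls for full effect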
FN deposit inh = fibronectin deposition inhibition; actives 0.086% (n = 350,000); AH1F fibroblasts, Alexa488-fibronectin deposition fluorescence, overnight; inhibition, % at 12.6 µM; AID 743247;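 active = mean inhibition across replicates of 30% or more, regardless of how many single replicates reach that level; inconclusive = mean under 30% yet at least half of replicates reach 30%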;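 note: positive control wells lacked labelled fibronectin entirely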
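material = AH1F fibroblast monolayer depositing Alexa488-labelled fibronectin into matrix | amount = 10000 AH1F cells/well | buffer or medium = DMEM plus 2% serum, read in PBS | incubation = 1 h cell adhesion before compound, then overnight fibronectin incubation | detection = fluorescence at 485 nm excitation, 525 nm emission | evaluation = percent inhibition as loss of matrix-bound fibronectin fluorescence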
EWS-Fli block = EWS/Fli transcriptional activity inhibition | A673 NR0B1-luciferase reporter, viability-normalised | inhibition, % at 12.6 µM | actives 0.67% (n = 350,000) | AID 651661;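 active = mean inhibition of at least 50% after viability correction, with every replicate also passing that limit; inconclusive = mean reaches 50% but only one of two replicates passes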;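 note: firefly luciferase signal divided by Alamar Blue viability fluorescence both relative to DMSO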
PGC1a acetyl inh = lowers PGC1a acetylation signal in U2OS cells; AlphaScreen anti-acetyl-lysine; with virally co-expressed GCN5 acetyltransferase; inhibition, % at 15.6 µM; actives 0.17% (n = 350,000); AID 651687;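 active = every replicate shows inhibition of at least 40%; inconclusive = mean inhibition at least 40% but some replicate below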;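 note: 0% = neutral control wells and 100% = positive control wells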
Env fusion inh = inhibitors of HIV Env-mediated cell fusion | HeLa-JRFL Env/CEM21 cell fusion, luciferase | inhibition, % at 12.3 µM | actives 1.1% (n = 360,000) | AID 651610;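 active = mean replicate inhibition score of at least 50 and every replicate individually at or above 50; inconclusive = only one of the two criteria met; inactive = mean below 50 and not all replicates reaching 50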;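 note: 0% = plate neutral controls and 100% = maraviroc near 300 nM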
* hit, by the source's call; ? = inconclusive; / = no result given; ! = not active in a repeat; [ ] = remark or other dose. Most compounds without a hit are left out; they make up all but 2.3% or so of the library.

SMILES	CFTR F508del cor	PAX8 reporter	FN deposit inh	EWS-Fli block	PGC1a acetyl inh	Env fusion inh
COC(=O)[C@@H]1[C@@H](CO)[C@@H]2Cn3c(ccc(-c4ccccc4)c3=O)[C@H]1N2CC1CCCC1	-2.9	/	/	-1.5	2.8	/
O=C(Cc1cccnc1)N1CCCCN2[C@@H](CO)[C@@H](c3ccc(/C=C/c4ccccc4)cc3)[C@@H]2C1	-0.5	6.5	/	2.5	12.6	/
COC(=O)[C@H]1[C@H](CO)[C@H]2Cn3c(cccc3=O)[C@@H]1N2C(=O)C1CCCC1	-1.7	/	/	4.5	/	/
COC(=O)[C@H]1[C@H](CO)[C@H]2Cn3c(ccc(C4=CCCC4)c3=O)[C@@H]1N2CC1CCCCC1	0.6	/	/	-2.5	/	/
CCN1[C@@H]2c3ccc(-c4ccc(OC)cc4)c(=O)n3C[C@H]1[C@H](CO)[C@H]2C(=O)OC	/	/	/	4.2	/	/
CC(=O)OC1(C)CC(C)C(=O)C(C(O)CC2CC(=O)NC(=O)C2)C1 (stereo unspecified)	-7.4	/	/	43.3	92.7*	/
CCCN1[C@@H]2Cn3c(ccc(-c4cccc(C(=O)N(C)C)c4)c3=O)[C@H]1[C@@H](C(=O)OC)[C@@H]2CO	/	-13.7	/	-6.4	/	-5.4[16.7 µM]
COC(=O)[C@@H]1[C@@H](CO)[C@@H]2Cn3c(ccc(C4=CCCCC4)c3=O)[C@H]1N2C(=O)CC1CC1	0.3	7.5	/	1.7	3.2	/
NC(N)=N/N=C/c1cn(-c2ccccc2)nc1-c1cccs1	-0.2	17.2	34.6*	6.2	/	-65.0
O=C1CNC[C@@H]2[C@@H](c3ccc(Br)cc3)[C@H](CO)N12	-1.3	-21.1	2.6	-31.2	-1.6	/
C[C@@H]1C[C@@H]([C@H](O)CC2CC(=O)NC(=O)C2)C(=O)[C@@H](C)C1	-3.3	/	/	42.4	72.7*	/
COC(=O)C(Cc1ccc(N(CCCl)CCCl)cc1)N=Cc1ccccc1O (stereo unspecified)	-15.7	97.0*	-4.3	66.9*	/	50.9
O=C(O)[C@@H]1[C@@H](CO)[C@@H]2Cn3c(ccc(-c4cccnc4)c3=O)[C@H]1N2S(=O)(=O)c1ccccc1F	-2.0	-1.6	/	-0.6	/	/
Fc1ccc(C[n+]2c(-c3ccccc3)cc(-c3ccccc3)cc2-c2ccccc2)cc1	-1.3	88.6*	-11.5	26.1	/	36.6
CCOc1ccc(N)cc1	-2.0	-3.3	-0.7	2.0	/	6.7
COc1cccc(-c2ccc3n(c2=O)C[C@H]2[C@H](CO)[C@@H](C(=O)O)[C@@H]3N2Cc2ccccc2F)c1	/	-7.2	/	-2.4	/	10.7[16.7 µM]
CC=Cc1ccc2n(c1=O)C[C@@H]1[C@@H](CO)[C@H](C(=O)OC)[C@H]2N1C(=O)CC (mixture of isomers)	/	/	/	-2.9	/	/
OC[C@@H]1Nc2ccc(C#Cc3cccnc3)cc2[C@H]2NCC[C@@H]12	/	/	-4.4	/	/	/
CC(=O)OC[C@]12CCC(C)=C[C@H]1O[C@@H]1[C@H](O)[C@@H](OC(C)=O)[C@@]2(C)[C@]12CO2	-6.2	/	/	55.5*	85.5*	/
CCOc1cccc(CNCCc2c(C)[nH]c3ccc(OC(F)(F)F)cc23)c1O	0.7	8.7	0.9	46.7	/	62.5*
CCC(C)C(NC(=O)CCCNC(=O)CCC(=O)OC1O[C@H]2OC3(C)CC[C@H]4[C@H](C)CCC(C1C)C24OO3)C(=O)O (stereo partly specified)	4.6	74.4*	-7.4	34.0	/	58.0*
COC(=O)[C@@H]1[C@@H](CO)[C@@H]2Cn3c(ccc(C4=CCCC4)c3=O)[C@H]1N2S(=O)(=O)c1cn(C)cn1	0.4	-8.3	/	5.4	/	/
CCOc1ccc(-c2cc(C)[n+](CCc3ccc(OC)c(OC)c3)c(-c3ccc(OCC)cc3)c2)cc1	0.2	91.8*	7.8	51.1*	-230.1	25.4
COC1=C(C)C(=O)C2=C(C1=O)C(CO)N1C(C#N)C3CC4C(C1C2N1CCOC41)N3C (stereo unspecified)	-5.7	92.4*	-12.1	1.0	-2.7	67.4*
C=CCN1[C@@H]2CN(S(C)(=O)=O)C[C@H]1C2c1ccccc1 (stereo partly specified)	/	/	4.4	/	/	/
SMILES	CFTR F508del cor	PAX8 reporter	FN deposit inh	EWS-Fli block	PGC1a acetyl inh	Env fusion inh
COC(=O)C[C@H]1CC[C@@H]2NC[C@@H](O)COC[C@H]2O1	1.3	-5.6	-9.6	6.7	-8.1	-8.4[16.7 µM]
COC(=O)[C@H]1[C@H](CO)[C@H]2Cn3c(cccc3=O)[C@@H]1N2C(=O)C1CCC1	-0.5	/	/	1.2	/	/
CCOCCN1CCC(OC(C)=O)C(C)C1 (stereo unspecified)	/	-15.3	8.4	/	41.8*	-1.9
Cc1ccc(-c2cc(-c3ccccc3)cc(-c3ccccc3)[n+]2-c2ccccc2C(=O)O)cc1	0.6	77.2*	-4.7	20.5	-19.0	26.5
CCOc1ccc(-c2cc(C)[n+](CCO)c(-c3ccc(OCC)cc3)c2)cc1	2.1	92.3*	3.0	14.1	/	3.6
CCCCn1c(=O)c(C(=O)Nc2ccccc2C)c(O)c2ccccc21	/	/	/	/	9.7	/
COc1nc(C)nc(NC(=O)NS(=O)(=O)c2ccccc2Cl)n1	13.8*	-15.6	-4.4	2.3	8.6	42.1
COc1cc2c(c(OC)c1O)-c1ccc(OC)c(=O)cc1C(NC(=O)C(F)(F)F)CC2 (stereo unspecified)	-5.7	79.6*	0.0	36.8	/	-110.6
CCCCn1nnnc1C(CCSC)N1CCC(n2c(=O)[nH]c3ccccc32)CC1 (stereo unspecified)	4.8	17.1	2.5	-8.5	9.1	1.1
COOCC1(C(=O)OC)C[C@H](c2ccc(OC)cc2)N(Cc2ccccc2OC)[C@@H]1c1ccccc1C (stereo partly specified)	-0.3	-15.3	2.1	-3.9	/	89.0*
CC[C@@]1(O)C(=O)OCc2c1cc1n(c2=O)Cc2cc3c(NC(=O)CN)cccc3nc2-1	-0.9	98.8*	-15.0	55.8*	/	68.9*
CCCN1[C@@H]2c3ccc(-c4ccc(OC)cc4)c(=O)n3C[C@H]1[C@H](CO)[C@H]2C(=O)OC	2.3	8.0	/	-3.9	/	/
COC(=O)[C@@H]1[C@@H](CO)[C@@H]2Cn3c(ccc(-c4ccccc4OC)c3=O)[C@H]1N2Cc1ccccc1	/	/	/	2.8	/	16.4[16.7 µM]
O=C(Cc1ccncc1)N1CCCCN2[C@H](C1)[C@H](c1ccc(C#Cc3ccccc3F)cc1)[C@@H]2CO	4.6	77.1*	3.6	13.8	-4.3	/
Oc1ccc(-[n+]2c(-c3ccccc3)cc(-c3ccccc3)cc2-c2ccccc2)cc1	5.5	90.2*	6.5	42.7	/	?
CC=Cc1ccc2n(c1=O)C[C@@H]1[C@@H](CO)[C@H](C(=O)O)[C@H]2N1S(=O)(=O)c1ccccc1F (mixture of isomers)	/	-8.0	/	-7.0	/	0.7[16.7 µM]

Source: PubChem
